Screening data from PubChem.
This is a sample that favours compounds with a hit; in the whole collection about 3.3% have one here.
SENP6 inh – inhibitors of human SENP6 protease; Recombinant SENP6 catalytic domain, aminoluciferin luminescence; Q9GZR1; inhibition, % at 10 µM; actives 1.8% (n = 330,000);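 active = inhibition above about 50% at the single tested dose, limit read from the data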
SENP8 block-1 – blocks the human protease SENP8; Q96LD8; purified SENP8, Z-RLRGG-aminoluciferin cleavage, luminescence; inhibition, % at 10 µM; actives 1.2% (n = 330,000); in the data active = inhibition above about 50%
SENP1 FRET inh – inhibitors of human SENP1 SUMO protease catalytic domain; Q9P0U3; recombinant SENP1 catalytic domain, CyPet-SUMO1-YPet FRET cleavage; inhibition, % at 10 µM; actives 0.21% (n = 360,000);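 active = inhibition at least 30% at 10 µM, raw YFP signal under a set limit, fluorescence ratio 0.5 to 1.5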
Target sequence (Q9P0U3 419-644 limits assumed): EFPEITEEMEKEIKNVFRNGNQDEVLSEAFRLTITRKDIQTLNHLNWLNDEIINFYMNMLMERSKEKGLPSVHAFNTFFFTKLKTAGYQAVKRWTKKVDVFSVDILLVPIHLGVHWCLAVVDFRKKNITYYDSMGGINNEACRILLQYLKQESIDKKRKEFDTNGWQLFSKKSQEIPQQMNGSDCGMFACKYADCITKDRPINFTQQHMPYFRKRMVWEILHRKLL
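System: Recombinant human SENP1 catalytic domain, His6-tagged | Incubation: Enzyme reaction for 50 min at room temperature, dark | Medium: Tris pH 8 with BME, BSA, NP40 and catalase | Also added: 25 nM SUMO1 FRET substrate | Compound: 10 µM single point, 0.5% DMSO | Measured by: FRET fluorescence in CFP and YFP emission channels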
SENP7 inh – blocks the human protease SENP7; Q9BQF6; recombinant SENP7, Z-RLRGG-aminoluciferin luminescence, 40 min; inhibition, % at 5 µM; actives 1.5% (n = 330,000);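 active = inhibition above about 50% at the single test dose, limit read from the data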
Target sequence (Q9BQF6 706-1050 limits assumed): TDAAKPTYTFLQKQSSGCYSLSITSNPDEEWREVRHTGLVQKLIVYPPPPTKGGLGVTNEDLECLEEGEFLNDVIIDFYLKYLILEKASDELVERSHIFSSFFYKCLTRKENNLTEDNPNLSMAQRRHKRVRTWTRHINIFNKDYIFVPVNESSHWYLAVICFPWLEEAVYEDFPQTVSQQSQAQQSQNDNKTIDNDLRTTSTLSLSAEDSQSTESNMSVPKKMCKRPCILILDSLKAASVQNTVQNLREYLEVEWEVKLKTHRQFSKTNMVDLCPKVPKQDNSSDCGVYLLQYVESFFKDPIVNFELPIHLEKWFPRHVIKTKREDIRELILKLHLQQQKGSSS
SENP8 block-2 – inhibitors of human SENP8 protease | AID 602440 | inhibition, % at 20 µM | Q96LD8 | recombinant SENP8, Nedd8 substrate fluorescence | actives 0.64% (n = 360,000); in the data active = inhibition mostly above about 40%, no sharp cut-off; inactive = mostly below about 27%
CendR NRP1 mod – alters CendR peptide binding to human NRP-1. O14786. AID 602438. FAM-RPARPAR peptide binding to NRP-1, fluorescence polarization. inhibition, % at 25 µM. actives 0.85% (n = 360,000);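 active = inhibition or corrected inhibition above about 18%, plus a signal ratio from 0.5 to 1.5, limit read from the data, passing the limit was not always enough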
Hits are given with their value; i = inactive; nt = no result shown.

SMILES	SENP6 inh	SENP8 block-1	SENP1 FRET inh	SENP7 inh	SENP8 block-2	CendR NRP1 mod
Fc1ccc(-c2onc3ccc(C4OCCO4)cc23)cc1	i	i	i	i	i	i
CN(Cc1ccccc1)C(=O)c1ccc(NC(=O)Cc2cccc(NC(=O)C3CCCN(C(=O)C4CCC4)C3)c2)cc1 (stereo unspecified)	i	i	i	i	i	i
Cc1ccnc(SCc2cn3c(C)cccc3n2)n1	i	i	i	i	i	20.2
CC1CCN(C(=O)COC(=O)COc2ccccc2C#N)CC1	i	i	i	i	i	i
CN1C(=O)c2ccccc2C(C(=O)O)C1c1cccc(Cl)c1 (stereo unspecified)	i	i	i	i	i	i
COc1ccccc1Cc1c(-c2ccco2)nc2ccc(C)cn12	nt	nt	i	nt	i	i
COc1cccc2c1C(=O)c1c(O)c3c(c(O)c1C2=O)CC(O)(C(C)=O)CC3OC1CC(N(C)C)C(O)C(C)O1 (stereo unspecified)	nt	nt	i	nt	48.9	i
COc1ccc(CCNC(=O)c2ccc(Cl)c(S(=O)(=O)N(C)c3ccccc3)c2)cc1	i	i	i	i	i	23
COc1ccc(C)cc1Nc1nc(N)c2ccccc2n1	i	i	i	i	i	i
CCCCn1nc2cc(C(=O)NCc3cc(C(F)(F)F)cc(C(F)(F)F)c3)ccc2c1OC	i	i	i	i	i	26.6
Cc1ccccc1NC(=O)c1cc(S(=O)(=O)c2ccccc2)ccc1Cl	i	i	i	i	i	i
CC(=O)Nc1cc(-c2ccc(CO)cc2)cn2c(-c3cccc(C(F)(F)F)c3)cnc12	nt	nt	i	nt	i	i
COc1ccc(CCn2c(C)cc3c(c2=O)C(c2ccncc2)C(C#N)=C(N)O3)cc1OC (stereo unspecified)	nt	nt	i	nt	i	18.7
CCCCOC(=O)CCn1c(=S)oc2ccccc21	i	i	i	i	i	53.4
Nc1ccc2nn(-c3cc([N+](=O)[O-])ccc3O)nc2c1	i	i	i	i	i	i
NC(N)=NCCC[C@H](NC(=O)OCc1ccccc1)C(=O)O	i	i	i	i	i	27
CCC(COC(=O)c1ccccc1)Oc1cc(NCc2ccccc2)c2ncn(C(C)C)c2c1 (stereo unspecified)	i	i	i	i	44	i
CNC(=O)c1ccccc1Sc1ccccc1C#N	i	i	i	i	i	32
OC[C@@H]1CN(C2CCCC2)C[C@H](n2cnc3c(NC4CC4)ncnc32)O1	nt	nt	i	nt	i	i
COc1cc(/C=C2\SC(=S)NC2=O)ccc1OS(=O)(=O)c1ccccc1	59	i	nt	i	nt	nt
CCOC(=O)C1=C(N)Oc2cc(O)ccc2C1c1cccnc1 (stereo unspecified)	i	i	i	i	i	i
Cc1ccc(S(=O)(=O)/N=C2\C=C(Nc3cccc(C(=O)O)c3)C(=O)c3ccccc32)cc1	91	93	i	64	83	45
Cc1ccc(NCC(=O)N/N=C/c2cccc(Oc3ccccc3)c2)cc1	i	i	i	i	i	40.6
CCN(Cc1ccccc1)c1cc2c(c3c1ccn3C)C1CCC2C1 (stereo unspecified)	nt	nt	i	nt	i	i
O=C(Nc1ccc(S(=O)(=O)N2CCCC2)cc1)c1cccs1	i	i	i	i	i	i
SMILES	SENP6 inh	SENP8 block-1	SENP1 FRET inh	SENP7 inh	SENP8 block-2	CendR NRP1 mod
CCC(C)[C@H](NC(=O)Nc1ccccc1F)C(=O)OC (stereo partly specified)	i	i	i	i	i	22
C[C@@]12CCC3[C@@](CCC4[C@@]3(C)CCC[C@@]4(C)C(=O)NC3CCCCC3)(CC1=O)C2 (stereo partly specified)	i	i	i	i	i	32.2
O=C(NN=Cc1cc(=O)[nH]c(=O)[nH]1)c1ccncc1	nt	nt	i	nt	i	i
CCN(CC)C(=O)CSc1nnc(-c2c[nH]c3ccccc23)o1	i	i	i	i	i	31
CSCCC(NC(=O)COc1ccccc1)C(=O)NCC(C)(C)N1CCOCC1 (stereo unspecified)	nt	nt	i	nt	i	i
O=C(COc1ccccc1)c1ccccc1	nt	nt	i	nt	i	i
CC(=O)OC[C@]12CC[C@H]3[C@@](C)(CC[C@H]4C(C)(C)CCC[C@]34C)[C@@H]1C[C@H](C1=CC(=O)O[C@@H]1OC(C)=O)O2	i	i	nt	i	nt	nt
COc1ccc(CCNC(=O)C2CCCN(S(=O)(=O)c3cnc[nH]3)C2)cc1OC (stereo unspecified)	i	i	i	i	i	i
COc1cccc(/C=C/C(=O)c2ccc(NC3=NCCCS3)cc2)c1	i	i	i	i	i	i
N#Cc1ccccc1OCC(=O)OCC(=O)N1CCCC1	i	i	i	i	i	19.1
Cn1c(=O)c2c(SCc3ccccn3)nc(C3CC3)nc2n(C)c1=O	i	i	i	i	i	i
CC1CCN(c2ccc([N+](=O)[O-])cn2)CC1	i	i	i	i	i	i
COc1cc(CC(=O)OCC(=O)N2C(C)CCCC2C)cc(OC)c1OC (stereo unspecified)	i	i	i	i	i	25.6
C(=N\n1cnnc1)/c1nc2ccccc2[nH]1	i	i	i	i	i	i
CCOC(=O)C1(Cc2ccc(OC)cc2)CCN(S(C)(=O)=O)CC1	i	i	i	i	i	i
CC1=Nc2ccccc2N=C(NC(=O)CSC(=S)N2CCCCC2)C1c1ccccc1 (stereo unspecified)	i	i	i	i	i	37
Cc1ccc(NC(=O)c2cccc(Cl)c2)nc1	i	i	i	i	i	24.9
Cc1ccc(/C=C2/SC(=S)N(C3CCCCC3)C2=O)o1	i	i	i	i	i	i
CC(C)(C)c1ccc(CNc2ccc([N+](=O)[O-])cn2)cc1	nt	nt	i	nt	i	32
FC(F)(F)c1cc(C(F)(F)F)c2ccc(Oc3ccccc3)nc2n1	i	i	i	i	i	33
Nc1ccc(N=Nc2ccccc2)c(N)n1	i	i	i	i	36	i
Cc1cc(Cl)ccc1OC(C)C(=O)Nc1ccc([N+](=O)[O-])cn1 (stereo unspecified)	i	i	i	i	i	25.7
